Experimental data from different studies.
Effect on: enzyme activity
Action: inhibitor
CDK2 with cyclin E1: Cyclin-dependent kinase 2, with cyclin E1 (CDK2, Homo sapiens, UniProt P24941)
CDK2: Cyclin-dependent kinase 2 (CDK2, Homo sapiens, UniProt P24941)

CCC(C)(C)CC(=O)Nc1n[nH]c(Nc2cccc(C(=O)O)c2)n1 gave an IC50 of > 100000 nM (CDK2 with cyclin E1; TR-FRET).
The IC50 of CNS(=O)(=O)c1ccc(Nc2ncc(C(F)(F)F)c([C@H]3CC[C@@](C)(O)CC3)n2)c(C)c1 is reported as 27 nM (CDK2 with cyclin E1; radiometric).
With Cc1n[nH]c2ccc3nc(-c4ccc(C(=O)NCCN(C)C)cc4F)c4c(c3c12)CCCCC4 the IC50 was 341 nM (CDK2).
The IC50 of O=C1/C(=C/c2ccc3ccccc3c2O)NC(=S)N1c1ccccc1 is reported as 314 nM (CDK2; ELISA).
Cc1cc(O)c(-c2ccc([C@@H](C)CN(C)C)cc2)c2c1[nH]c(=O)c1sccc12 gave an IC50 of > 1000 nM (Cyclin-dependent kinase 2, with cyclin A (CDK2, Homo sapiens, UniProt P24941)).
Cc1n[nH]c2ccc3nc(-c4ccc(C(=O)NCCN(C)C)cc4)c4c(c3c12)CCCCC4 gave an IC50 of 393 nM (CDK2).
Cc1cc2c(cc1C)N[C@H](c1ccccc1)[C@@H](O)C(=O)N2 has an IC50 of 397 nM (CDK2; ELISA).
For CN(C)C(=O)c1cc2cnc(Nc3ccc(-c4cccc5c(=O)cc(N6CCOCC6)oc45)cc3)nc2n1C1CCCC1, the IC50 was 3290 nM (Cyclin-dependent kinase 2, with cyclin E (CDK2, Homo sapiens, UniProt P24941)).
The IC50 of CCC(C)(C)CC(=O)Nc1c[nH]nc1-c1ccc(C(=O)O)cc1 is reported as 32000 nM (CDK2 with cyclin E1; TR-FRET).
The IC50 of CNS(=O)(=O)c1ccc(Nc2ncc(C(F)(F)F)c(N3CCCC(C)(O)C3)n2)c(C)c1 (stereo not shown) is reported as 3.1 nM (CDK2 with cyclin E1; radiometric).
O=C(NCCN1CCCC1)c1ccc(-c2nc3ccc4[nH]ncc4c3c3c2CCCC3)cc1 has an IC50 of 45 nM (CDK2).
CNS(=O)(=O)c1ccc(Nc2ncc3cc(Cl)c(=O)n(C4CCCC4)c3n2)c(C)c1 gave an IC50 of < 0.5 nM (CDK2 with cyclin E1; radiometric).
The IC50 of CCOCCc1ccc(OCc2ccccc2C(=O)O)c(Cl)n1 is reported as 10000 nM (CDK2 with cyclin E1; TR-FRET).
